# Experimental data published in ChEMBL document CHEMBL1132600.
# Tested on: not listed separately
# Assay: Ratio of Vmax value and Km value of the compound.
# Procedure, shortened: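 Sprague–Dawley rat brain microsomes (105000g pellet) at 0.3 mg/mL protein, 37 °C, pH 7.4, BSA as carrier. Varied substrate concentrations, sampled at least four times within the linear initial range. Arachidonic acid formed measured by RP-HPLC (UV 204 nm, calibration curve). Initial velocity vs substrate concentration fitted to Michaelis–Menten.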
Structure (SMILES),Vmax / Km (ml min-1 kg-1),Vmax / Km (ml min-1 mg-1)
CCCCC/C=C\C/C=C\C/C=C\C/C=C\CCCC(=O)N[C@@H](C)CO,0.049,–
CCCCC/C=C\C/C=C\C/C=C\C/C=C\CCCC(=O)Nc1ccccc1O,0.43,–
CCCCC/C=C\C/C=C\C/C=C\C/C=C\CCCC(=O)N[C@H](C)CO,0.011,–
CCCCC/C=C\C/C=C\C/C=C\C/C=C\CCCC(N)=O,–,1.24

# Biological target: T1, Fatty-acid amide hydrolase 1 (Rattus norvegicus) (UniProt P97612)
# T1 sequence (whole entry): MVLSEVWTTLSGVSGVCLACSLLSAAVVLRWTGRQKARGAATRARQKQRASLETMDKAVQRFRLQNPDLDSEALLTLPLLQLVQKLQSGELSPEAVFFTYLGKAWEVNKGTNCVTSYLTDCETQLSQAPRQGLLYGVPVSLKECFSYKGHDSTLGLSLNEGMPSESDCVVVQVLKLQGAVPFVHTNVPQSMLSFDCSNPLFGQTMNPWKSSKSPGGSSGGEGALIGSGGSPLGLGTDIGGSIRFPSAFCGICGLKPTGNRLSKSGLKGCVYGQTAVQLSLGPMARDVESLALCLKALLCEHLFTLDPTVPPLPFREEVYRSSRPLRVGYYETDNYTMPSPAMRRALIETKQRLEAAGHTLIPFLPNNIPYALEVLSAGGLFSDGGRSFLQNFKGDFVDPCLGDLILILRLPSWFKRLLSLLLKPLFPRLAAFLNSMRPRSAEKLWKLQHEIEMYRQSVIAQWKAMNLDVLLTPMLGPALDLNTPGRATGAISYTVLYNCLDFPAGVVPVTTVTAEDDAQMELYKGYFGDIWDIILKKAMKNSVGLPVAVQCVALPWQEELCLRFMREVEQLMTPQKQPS
# Assay: Tested for hydrolysis by rat brain microsomal anandamide amidohydrolase (AAH).
# Procedure, shortened: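 Substrate at 100 μM (final) with 150 μg rat brain microsomal protein in 50 mM Tris·HCl, 1 mM EDTA, 0.1% BSA, pH 7.4, 37 °C, 15 min with shaking. Stopped with acetonitrile. Products quantified by RP-HPLC: arachidonic acid at 204 nm, or ethanolamine-type amine by OPA precolumn derivatization at 230 nm. Substrate-free blank subtracted. Four experiments in duplicate.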
Structure (SMILES),Rate of hydrolysis (nM min-1 mg-1),Relative rate of hydrolysis
CCCCC/C=C\C/C=C\C/C=C\C/C=C\CCCC(=O)Nc1ccc(O)cc1,0.208,16%
CCCCC/C=C\C/C=C\C/C=C\C/C=C\CCCC(=O)N(C)CCO,0,0%
CCCCC/C=C\C/C=C\C/C=C\C/C=C\CCCC(=O)N[C@@H](C)CO,0.299,–
CCCCC/C=C\C/C=C\C/C=C\C/C=C\CCCC(=O)OCC(O)CO (stereo not drawn),3.43,264%
CCCCC/C=C\C/C=C\C/C=C\C/C=C\CCCC(=O)Nc1cccc(O)c1,1.98,152%
CCCCC/C=C\C/C=C\CCCCCCCC(=O)NCCO,0.98,–
CCCCC/C=C\C/C=C\C/C=C\C/C=C\CCCC(=O)Nc1ccccc1O,2.51,193%
CCCCC/C=C\C/C=C\C/C=C\C/C=C\CCCC(=O)NCCO,1.3,–
CCCCC/C=C\C/C=C\C/C=C\C/C=C\CCCC(=O)N[C@H](C)CO,0.03,–
CCCCC/C=C\C/C=C\C/C=C\C/C=C\CCCC(=O)NC(C)(C)C,0.022,1.8%
CCCCC/C=C\C/C=C\C/C=C\C/C=C\CCCC(=O)NC[C@@H](C)O,1.58,121%
CCCCC/C=C\C/C=C\C/C=C\C/C=C\CCCC(=O)NCC(C)C,0.025,2%
CCCCC/C=C\C/C=C\C/C=C\C/C=C\CCCC(=O)OC(CO)CO,3.27,251%
CCCCCCCCCCCCCCCCCC(=O)NCCO,0.2,15%
CCCCC/C=C\C/C=C\C/C=C\C/C=C\CCCC(N)=O,2.85,219%
CCCCC/C=C\C/C=C\C/C=C\C/C=C\CCCC(=O)NC1CCC(O)CC1 (stereo not drawn),0.299,2%
CCCCC/C=C\C/C=C\C/C=C\C/C=C\CCCC(=O)NC(C)(C)CO,0.056,4.3%
CCCCC/C=C\C/C=C\C/C=C\C/C=C\CCCC(=O)N[C@H](C)CC,0,0%
CCCCC/C=C\C/C=C\C/C=C\C/C=C\CCC(C)(C)C(=O)NCCO,0.0094,0.7%
CCCCC/C=C\C/C=C\C/C=C\C/C=C\CCCC(=O)N[C@@H](C)CC,0.082,6.3%
CCCCC/C=C\C/C=C\C/C=C\C/C=C\CCCC(=O)Nc1ccc(CO)cc1,0,0%
CCCCC/C=C\C/C=C\C/C=C\C/C=C\CCCC(=O)N(CCO)CCO,0,–
CCCCCCCC/C=C\CCCCCCCC(=O)N[C@@H](C)CO,0.47,3.6%
CCCCC/C=C\C/C=C\C/C=C\C/C=C\CCCC(=O)NCCF,1.65,127%
CCCCC/C=C\C/C=C\CCCCCCCC(=O)N[C@@H](C)CO,0.27,20.5%
CCCCCCCC/C=C\CCCCCCCC(=O)NCCO,0.79,61.1%
CCCCC/C=C\C/C=C\C/C=C\C/C=C\CCCC(=O)NC[C@H](C)O,0.273,21%
